MrgX1 antag = antagonists of human MrgX1 receptor. Q96LB2. MRGX1-HEK293 calcium flux, Fluo-4, BAM8-22 antagonism; stronger effect = lower value. B-score at 10 µM. actives 1.3% (n = 310,000). AID 588676;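 active = calcium-response B-score plate-corrected more than 3 library SD below zero, starting fluorescence within 5 deviations, no agonist response on first addition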;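 note: peak minus trough fluorescence over baseline after final BAM8-22 challenge near maximal dose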
Target sequence (Q96LB2 whole entry, looked up): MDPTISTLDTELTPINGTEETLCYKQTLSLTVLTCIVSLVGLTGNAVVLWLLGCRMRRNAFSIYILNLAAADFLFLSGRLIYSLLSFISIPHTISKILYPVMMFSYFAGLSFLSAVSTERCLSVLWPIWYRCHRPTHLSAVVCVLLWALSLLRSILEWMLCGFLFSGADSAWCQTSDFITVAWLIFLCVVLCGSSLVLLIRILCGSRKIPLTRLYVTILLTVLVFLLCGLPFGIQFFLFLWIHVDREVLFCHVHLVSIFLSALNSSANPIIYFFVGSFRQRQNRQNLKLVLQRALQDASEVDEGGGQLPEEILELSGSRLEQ
RGS4 pot = potentiators or activators of RGS4; actives 0.92% (n = 310,000); HEK293 M3R/inducible RGS4, carbachol calcium flux Fluo4; stronger effect = lower value; B-score at 10 µM;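 active = B-score of the integrated calcium signal more than 4 SD below the library mean, with starting fluorescence not abnormally high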;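 note: negative B-score means reduced calcium response which marks RGS4 activation or potentiation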
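Reagent: ECmax carbachol challenge; Test system: M3R-expressing HEK293 line, RGS4 induced by doxycycline; Schedule: overnight RGS4 induction, 30 min dye load 37 °C, 20 min compound RT; Detection: calcium dye Fluo4 fluorescence; Read-out: Agonist-evoked peak-minus-minimum fluorescence over baseline, integrated ratio, B score.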
MrgX1 allo act = allosterically activates human MrgX1 receptor signaling; Q96LB2; MrgX1-HEK293, Fluo-4 calcium flux, FDSS; stronger effect = higher value; B-score at 10 µM; actives 0.63% (n = 310,000);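 active = plate-corrected calcium response at least 3 library SD above typical, normal starting fluorescence, not activating the receptor alone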;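 note: compound read alongside a low EC10 to EC30 dose of BAM8-22 agonist; peak minus trough fluorescence over baseline measured at the second addition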
MrgX1 ag = activates human MrgX1 receptor signaling | Q96LB2 | MrgX1-HEK293 cells, Fluo-4 calcium fluorescence, agonist mode; stronger effect = higher value | B-score at 10 µM | actives 0.44% (n = 310,000) | AID 588627;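 active = calcium response B-score plate-corrected fluorescence ratio at least 3 library SD, with starting fluorescence B-score inside 5 SD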
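Test system: HEK293 cells stably expressing human MrgX1 receptor; Input: fifteen thousand cells per well; Dosing: compound delivered in addition one of three; Schedule: overnight seeding, then 1 h dark dye loading; Technique: Fluo-4 NW calcium fluorescence; Measure: B-scored fluorescence response ratio; Controls: positive and negative controls per plate.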
RGS4 inh = human RGS4 inhibition; P49798; HEK293 M3R/RGS4 inducible, Fluo-4 calcium flux; stronger effect = higher value; triggered by carbachol at its EC20; B-score at 10 µM; actives 0.45% (n = 310,000); AID 463165;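 active = B-score, a plate-corrected calcium signal, over three deviations above library mean, with baseline fluorescence within five deviations of library mean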;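 note: RGS4 expression induced by doxycycline in cells with stable M3 receptor; B-score is computed from the integrated fluorescence ratio over baseline after carbachol; higher B-score means a larger calcium signal and so more RGS4 inhibition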
Target sequence (P49798 whole entry, looked up): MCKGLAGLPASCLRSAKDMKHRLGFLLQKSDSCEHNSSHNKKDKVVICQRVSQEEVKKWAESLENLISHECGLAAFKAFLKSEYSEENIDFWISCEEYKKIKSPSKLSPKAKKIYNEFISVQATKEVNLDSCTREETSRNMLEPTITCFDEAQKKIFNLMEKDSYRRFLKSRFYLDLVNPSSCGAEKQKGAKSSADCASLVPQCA
Cl transport mod = modulators of human KCC2 chloride dependent transport; Q9H2X9; KCC2 cells, thallium flux FluoZin-2 fluorescence; B-score of Tl+ flux slope (higher = more flux/activation; lower = inhibition) at 10 µM; actives 2.2% (n = 190,000); AID 1456;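 active = thallium flux slope and its plate-corrected score both differing from the plate sample mean at a set confidence after two filtering rounds, in either direction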;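 note: slope of fluorescence scaled to starting intensity during 10 to 20 s after thallium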
KCC2 sec1 = KCC2 (human) modulation, secondary assay; shares compounds with Cl transport mod; actives 15% (n = 3,700); normalised thallium flux (F/F0 slope) at 10 µM; HEK293-KCC2, thallium flux, FluoZin2 fluorescence; stronger effect = higher value;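 active = thallium flux slope above the same plate's solvent-only control mean plus 3 SD; inconclusive = the two replicate wells disagree; inactive = no significant difference from solvent-only control wells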
KCC2 bumet counter = thallium flux despite bumetanide block in KCC2 cells, secondary assay 3; shares compounds with Cl transport mod; HEK293-KCC2 + bumetanide/ouabain, thallium flux FluoZin2; stronger effect = higher value; normalized thallium flux at 10 µM; actives 49% (n = 3,700); AID 1714;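 active = thallium entry rate above the same plate's blocked-transporter control wells by more than 3 SD; inconclusive = the two repeat wells disagree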;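 note: raw slope of fluorescence over initial fluorescence between 10 and 20 s after thallium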
KCC2 secondary2 = KCC2 (human) modulation, second secondary assay. shares compounds with Cl transport mod. HEK293-KCC2, thallium flux FluoZin2 fluorescence; actives lie on both sides; F/F0 rise rate, 10–20 s post-thallium. normalized thallium flux at 10 µM. actives 23% (n = 3,700). AID 1715;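 active = thallium flux slope more than 3 SD above or below the plate's solvent-only control mean, mostly below; inconclusive = the two repeat wells disagreed; inactive = no significant shift from solvent-only controls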;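 note: raw slope with 0.1% DMSO as baseline and bumetanide as block control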
HEK counter1 = parental HEK flux effect, counter-screen; thallium flux rate (normalised fluorescence) at 10 µM; HEK293 parental cells, thallium flux FluoZin2, ouabain; baseline-ratio fluorescence slope, 10–20 s after thallium; shares compounds with Cl transport mod; actives 46% (n = 3,700); AID 1716;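 active = thallium flux rate significantly above the same plate's solvent-only control wells, beyond their mean plus 3 SD; inconclusive = the two replicate wells gave conflicting results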
KCC2 retest ouab = KCC2 (human) modulation, ouabain retest | shares compounds with Cl transport mod | HEK293-KCC2, thallium flux FluoZin2 fluorescence; bidirectional: low = inhibitor, high = activator | raw Tl+ flux slope (below DMSO = inhibition, above = activation) at 10 µM | actives 48% (n = 3,700);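 active = thallium flux slope beyond 3 SD from same-plate DMSO control mean in most replicates, usually higher, sometimes lower; inconclusive = repeat tests gave conflicting results; inactive = no significant difference from controls in most replicates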;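 note: slope of initial-normalized fluorescence between seconds 10 and 20 after thallium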
HEK293 Tl flux2 = counter-screen for KCC2 modulators: effect in parental HEK293 cells; thallium flux FluoZin-2 fluorescence slope; shares compounds with Cl transport mod; actives 33% (n = 3,700); thallium flux slope at 10 µM; AID 1718;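 active = thallium flux slope above the same plate's solvent-control mean plus 3 SD in both duplicate wells; inconclusive = duplicate wells that disagreed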;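 note: run without ouabain in cells lacking the KCC2 cotransporter; slope of fluorescence scaled to its starting value between 10 and 20 s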
* hit, by the source's call; i = inactive; u = inconclusive; x = no result shown. In the library only some 4.7% were active in any assay of this set; here they are far more common.

SMILES	MrgX1 antag	RGS4 pot	MrgX1 allo act	MrgX1 ag	RGS4 inh	Cl transport mod	KCC2 sec1	KCC2 bumet counter	KCC2 secondary2	HEK counter1	KCC2 retest ouab	HEK293 Tl flux2
CCC1(c2ccc(Cl)cc2)NC(=S)N(c2ccc(C)cc2)N1 (configuration not stated)	i	i	i	i	i	51.5*	0.0406*	0.0959*	u	0.083*	0.0744*	0.0278*
CC1(OC(=O)c2cccs2)C(=O)C=C2C=C(C3CC3)OC=C2C1=O (configuration not stated)	i	i	i	i	i	x	x	x	x	x	x	x
CC(=O)c1cccc(NC(=O)COC(=O)COc2c(Cl)cc(Cl)c3ccc(C)nc23)c1	i	i	i	i	i	4.6*	0.0103	0.0192*	0.0319	0.0128*	0.025	0.0113*
Cc1sc2ncn(CC(=O)OCC(=O)NC(C)(C)C)c(=O)c2c1C	i	i	i	i	i	x	0.00677	0.00502	0.0301	0.008	0.0188	0.0115
CC(=O)c1ccc(NC(=O)CN2CCCC2)cc1	i	i	i	i	i	x	x	x	x	x	x	x
Cc1ccc(S(=O)(=O)/N=c2\sccn2C)cc1	i	i	i	i	i	x	x	x	x	x	x	x
COc1ccc(NC(=S)N=Nc2c(O)[nH]c3ccccc23)cc1	i	i	i	i	i	5.05	x	x	x	x	x	x
Cn1cnc2cc(OC(=O)c3ccccc3)ccc21	i	i	i	i	i	x	0.01	0.00661	0.0281	0.00733	0.0504	u
CCC(OC(=O)C1=Cc2ccccc2OC1)C(=O)NCc1ccco1 (configuration not stated)	i	i	i	i	i	-2.83*	0.00776	0.00686	0.032	0.00751	u	0.0109
CC(Nc1cc(N2CCCC2)ccc1[N+](=O)[O-])c1ccccc1 (configuration not stated)	i	i	i	i	i	-0.288	x	x	x	x	x	x
CN(Cc1ccccc1)c1nc(N)nc(Cl)c1C=O	i	i	i	i	i	-4.95*	0.00721	0.00653	0.0324	0.00394	0.012*	0.0121
Cc1c(N2C(=O)c3cccc4cccc(c34)C2=O)c(=O)n(-c2ccccc2)n1C	i	i	i	i	i	x	x	x	x	x	x	x
Cc1nc(NC(=S)NC(=O)c2ccccc2)sc1C(=O)N(C)C	i	i	i	i	i	0.355	x	x	x	x	x	x
CCOCCC(=O)Nc1nnc(CCc2ccccc2)s1	i	i	i	i	i	x	x	x	x	x	x	x
O=C(CCCCC(=O)Nc1c(I)cc(I)c(C(=O)O)c1I)Nc1c(I)cc(I)c(C(=O)O)c1I	i	i	i	i	i	x	x	x	x	x	x	x
O=[N+]([O-])c1ccc(-c2ccc(/C=N/Nc3nc(N4CCCCC4)nc(N4CCCCC4)n3)o2)cc1	x	i	x	x	i	0.63	x	x	x	x	x	x
Cc1cc2c(cc1S(=O)(=O)CCC(=O)N(C)Cc1ccccc1)OCC(=O)N2	i	i	i	i	i	x	x	x	x	x	x	x
COC(=O)c1ccc2nc(Nc3nc4c(F)cc(F)cc4s3)sc2c1	i	i	i	i	i	9.22*	0.00735	0.0191*	0.0407*	0.0159*	0.0282*	0.0214*
CC(C)c1ccccc1NS(=O)(=O)c1cccs1	i	i	i	i	i	x	x	x	x	x	x	x
Cc1cccc(/N=C/c2c(C)[nH]n(-c3ccccc3)c2=O)n1	i	i	i	i	i	17.7*	0.00982	0.0321*	0.0297	0.0124*	u	u
c1ccc(-n2cnc3cc(NCc4ccncc4)ccc32)cc1	i	i	i	i	i	-4.37*	0.00559	0.00451	0.0249*	0.00738	u	0.00951
CCc1nnc(NC(=O)c2ccc(S(=O)(=O)N(CC(C)C)CC(C)C)cc2)o1	i	x	i	i	x	5.08*	0.0121*	0.0191*	0.0302	0.01*	0.0217*	0.00988
CCN1C(=O)/C(=C\C=C\c2ccccc2[N+](=O)[O-])SC1=S	x	x	x	x	x	0.94	x	x	x	x	x	x
CCN(CC)S(=O)(=O)c1ccc(O)c(C(=O)OCC(=O)N2c3ccccc3CC2C)c1 (configuration not stated)	i	i	i	i	i	-1.27	x	x	x	x	x	x
CC(C)C(OC(=O)c1nsc(Cl)c1Cl)C(=O)NCc1ccccc1 (configuration not stated)	i	i	i	i	i	x	x	x	x	x	x	x
CCCn1c(SCC(=O)N2c3ccccc3CC2C)nnc1-c1ccco1 (configuration not stated)	i	i	i	i	i	-4.81*	0.00827	0.00435	0.0349	u	0.0178*	0.00939
NC(=O)c1ccccc1NC(=O)CCn1c(=S)oc2ccccc21	i	i	i	i	i	x	x	x	x	x	x	x
Cc1ccc(C(=O)CCC2CCCCC2=O)cc1 (configuration not stated)	i	i	i	i	i	x	0.00582	0.0119*	0.0308	0.00746	u	0.0105
Cc1ccc(Cn2c(SCC(=O)Nc3cc(C)on3)nc3ccccc3c2=O)cc1	i	i	i	i	i	x	0.00652	0.00545	u	0.0162*	0.0273*	0.019*
Cc1cc2c(cc1C)-c1nnc(-c3ccc4ccccc4n3)n1C(C)(C)C2	i	i	i	i	i	-4.97*	0.00651	0.00522	0.0299	0.00798	0.0189	0.0111

Assay outcomes (PubChem BioAssay)
